Experimental data taken from article PMC9299185 (Pest Management Science, 2021).
Where two headings read alike, the source gives them in different places.

How the values were obtained:
honey bee CYP9Q3 [1] = molecular target: T1, honey bee CYP9Q3 (Apis mellifera, UniProt A0A7M7LMV1); experiment: Fluorescence-based BOMFC probe assay with recombinantly expressed CYP9Q3; type: biochemical; details: for Hill slope CYP9Q3: fungicides
T1 sequence (A0A7M7LMV1 1-517): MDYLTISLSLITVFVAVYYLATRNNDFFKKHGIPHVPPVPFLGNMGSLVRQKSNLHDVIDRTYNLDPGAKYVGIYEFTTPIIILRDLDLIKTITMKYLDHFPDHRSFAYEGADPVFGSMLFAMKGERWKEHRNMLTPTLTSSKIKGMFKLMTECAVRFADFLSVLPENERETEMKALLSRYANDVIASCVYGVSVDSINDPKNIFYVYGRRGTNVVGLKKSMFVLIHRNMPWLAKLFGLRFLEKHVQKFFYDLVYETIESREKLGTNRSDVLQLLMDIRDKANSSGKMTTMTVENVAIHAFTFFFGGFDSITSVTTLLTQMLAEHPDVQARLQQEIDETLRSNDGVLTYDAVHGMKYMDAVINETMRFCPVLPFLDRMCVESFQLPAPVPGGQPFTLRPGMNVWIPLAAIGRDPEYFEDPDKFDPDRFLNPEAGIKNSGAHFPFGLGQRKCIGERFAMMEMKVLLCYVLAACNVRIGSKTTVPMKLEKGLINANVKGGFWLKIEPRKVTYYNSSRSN
T1 sequence (A0A8U1CY41 1-694 partner): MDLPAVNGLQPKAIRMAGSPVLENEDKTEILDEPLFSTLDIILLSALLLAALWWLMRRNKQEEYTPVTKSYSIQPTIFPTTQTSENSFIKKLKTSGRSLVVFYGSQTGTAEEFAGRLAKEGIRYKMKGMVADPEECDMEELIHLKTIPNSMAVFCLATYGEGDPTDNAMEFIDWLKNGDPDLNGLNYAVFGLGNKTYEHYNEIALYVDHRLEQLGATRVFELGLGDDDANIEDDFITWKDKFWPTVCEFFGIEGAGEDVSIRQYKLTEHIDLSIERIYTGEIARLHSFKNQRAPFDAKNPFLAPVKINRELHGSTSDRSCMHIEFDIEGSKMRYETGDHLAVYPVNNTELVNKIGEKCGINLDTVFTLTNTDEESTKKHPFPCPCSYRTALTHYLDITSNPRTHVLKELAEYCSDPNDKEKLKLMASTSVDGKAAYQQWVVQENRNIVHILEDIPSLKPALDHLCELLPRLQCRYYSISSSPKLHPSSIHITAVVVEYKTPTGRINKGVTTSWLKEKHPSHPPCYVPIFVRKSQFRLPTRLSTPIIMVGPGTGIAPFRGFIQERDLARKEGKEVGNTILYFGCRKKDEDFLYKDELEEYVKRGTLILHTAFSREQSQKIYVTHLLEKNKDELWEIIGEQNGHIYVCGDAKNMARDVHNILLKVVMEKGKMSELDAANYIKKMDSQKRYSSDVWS

honey bee CYP9Q2 [2] = molecular target: T2, honey bee CYP9Q2 (Apis mellifera, UniProt A0A7M7R6F2); experiment: Fluorescence-based BOMFC probe assay with recombinantly expressed CYP9Q2; type: biochemical; details: for Hill slope CYP9Q2: fungicides
T2 sequence (A0A7M7R6F2 1-532): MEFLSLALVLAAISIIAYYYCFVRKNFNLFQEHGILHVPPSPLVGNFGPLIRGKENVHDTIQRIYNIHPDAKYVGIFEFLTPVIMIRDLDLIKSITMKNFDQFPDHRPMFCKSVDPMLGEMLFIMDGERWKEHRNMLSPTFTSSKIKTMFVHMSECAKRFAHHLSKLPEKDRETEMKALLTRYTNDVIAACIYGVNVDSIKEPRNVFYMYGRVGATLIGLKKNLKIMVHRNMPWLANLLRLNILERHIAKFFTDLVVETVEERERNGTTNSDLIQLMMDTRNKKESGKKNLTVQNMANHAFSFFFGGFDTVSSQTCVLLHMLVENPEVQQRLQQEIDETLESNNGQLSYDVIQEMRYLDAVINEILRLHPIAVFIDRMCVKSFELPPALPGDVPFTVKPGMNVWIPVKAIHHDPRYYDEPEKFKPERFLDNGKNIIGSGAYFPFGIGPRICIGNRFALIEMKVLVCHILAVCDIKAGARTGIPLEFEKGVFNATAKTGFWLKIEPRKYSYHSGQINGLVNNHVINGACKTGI
T2 sequence (A0A8U1CY41 1-694 partner): T1 sequence (A0A8U1CY41 1-694 partner)

[3] = test system: Drosophila melanogaster Empty × Hsp70 (reference control strain); experiment: Drosophila diet overlay bioassay, control strain; type: in vivo; details: Empty × Hsp70 adults
Outline: (§1)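 F1 adults came from crossing UAS strains carrying honey bee CYP9Q2 or CYP9Q3, or a control strain lacking the transgene, with a GAL4-Hsp70 driver. Flies were heat-shocked at 37 °C three times for 30 min the day before, then again just before testing. The test compound in acetone was diluted 1:2 in water with 0.1% (w/v) Triton X-100 and spread over artificial diet. Mortality was scored at 48 h. Values came from probit analysis; resistance ratio = transgenic LD50 / control LD50.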

[4] = test system: transgenic Drosophila melanogaster CYP9Q2 × Hsp70; experiment: Drosophila diet overlay bioassay, strain expressing honey bee CYP9Q2; type: in vivo; details: for LD50 48 h: CYP9Q2 × Hsp70 adults, diet overlay; for RR (resistance ratio): LD50 of CYP9Q2 × Hsp70 divided by LD50 of Empty × Hsp70; for Slope: probit analysis, CYP9Q2 × Hsp70
Outline: as §1

[5] = test system: transgenic Drosophila melanogaster CYP9Q3 × Hsp70; experiment: Drosophila diet overlay bioassay, strain expressing honey bee CYP9Q3; type: in vivo; details: for LD50 48 h: CYP9Q3 × Hsp70 adults, diet overlay; for RR (resistance ratio): LD50 of CYP9Q3 × Hsp70 divided by LD50 of Empty × Hsp70; for Slope: probit analysis, CYP9Q3 × Hsp70
Outline: as §1

[6] = Honey bee acute contact toxicity and synergism study; type: in vivo, Apis mellifera; details: female, Apis mellifera (honey bee), in vivo, topical, honey bee mortality
Outline: (§2)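 OECD 214 acute contact test, modified for the synergist. Mixed-age workers came from the honey super of three queen-right colonies untreated for at least 6 months. Propiconazole was applied at 10 μg/bee. Controls received acetone or propiconazole alone. Mortality was scored at 48 h. Groups were compared by unpaired t-test (P < 0.01), with SEM shown.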

[7] = test system: Apis mellifera worker bees; experiment: as above; type: in vivo; details: for effect of propiconazole pretreatment on acute contact toxicity: 10 μg/bee propiconazole 1 h prior to insecticide application
Outline: as §2

honey bee CYP6AQ1 = molecular target: T3, honey bee CYP6AQ1 (Apis mellifera, UniProt F1DPP0); experiment: Fluorescence-based BOMFC probe assay with recombinantly expressed CYP6AQ1; type: biochemical; details: for inhibition of CYP6AQ1-mediated BOMFC metabolism: 100 μM
T3 sequence (F1DPP0 1-514): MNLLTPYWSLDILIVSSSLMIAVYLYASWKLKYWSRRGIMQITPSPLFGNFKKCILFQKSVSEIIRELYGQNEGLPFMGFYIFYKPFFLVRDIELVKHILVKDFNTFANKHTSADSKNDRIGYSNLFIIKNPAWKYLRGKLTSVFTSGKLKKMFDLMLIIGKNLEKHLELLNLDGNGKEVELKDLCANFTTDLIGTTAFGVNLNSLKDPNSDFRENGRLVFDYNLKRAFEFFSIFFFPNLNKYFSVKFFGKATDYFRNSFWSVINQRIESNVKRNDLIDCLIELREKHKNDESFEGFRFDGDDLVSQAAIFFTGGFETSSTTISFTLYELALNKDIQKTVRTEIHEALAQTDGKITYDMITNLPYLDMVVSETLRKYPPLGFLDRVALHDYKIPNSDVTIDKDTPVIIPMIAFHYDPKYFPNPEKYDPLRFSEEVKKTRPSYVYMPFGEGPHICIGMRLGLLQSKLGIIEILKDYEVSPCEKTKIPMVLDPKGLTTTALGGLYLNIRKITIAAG
T3 sequence (A0A8U1CY41 1-694 partner): T1 sequence (A0A8U1CY41 1-694 partner)

[8] = test system: Apis mellifera worker bees; details: honey bee, reported value; cited from earlier work
honey bee CYP9Q3 [9] = molecular target: T1, honey bee CYP9Q3; details: BOMFC probe, ref Haas et al. (2021)[33], cited from earlier work
honey bee CYP9Q2 [10] = molecular target: T2, honey bee CYP9Q2; details: BOMFC probe, ref Haas et al. (2021)[33], cited from earlier work
[11] = IC50 CYP9Q3, fungicides, BOMFC probe
[12] = IC50 CYP9Q2, fungicides, BOMFC probe
[13] = IC50 CYP9Q3, diamides, BOMFC probe 6.5 μM
[14] = highest concentration tested, 100 μM
[15] = IC50 CYP9Q2, diamides, BOMFC probe 15 μM

## N#Cc1c(Cl)c(Cl)c(Cl)c(C#N)c1Cl [Chlorothalonil, chlorothalonil]
Honey bee CYP9Q3 [1]; [11]
  IC50: > 10 µM
Honey bee CYP9Q2 [2]; [12]
  IC50: > 10 µM

## CC1(C)CCC(Cc2ccc(Cl)cc2)C1(O)Cn1cncn1 (centres unmarked) [Metconazole, metconazole]
Honey bee CYP9Q3 [1]; [11]
  IC50: 0.057 µM
Honey bee CYP9Q3 [1]; BOMFC probe
  Hill slope CYP9Q3: −1.03
Honey bee CYP9Q2 [2]; [12]
  IC50: 0.033 µM
Honey bee CYP9Q2 [2]; BOMFC probe
  Hill slope CYP9Q2: −0.6

## CC1COC(Cn2cncn2)(c2ccc(Oc3ccc(Cl)cc3)cc2Cl)O1 (centres unmarked) [Difenoconazole, difenoconazole]
Honey bee CYP9Q3 [1]; [11]
  IC50: 0.032 µM
Honey bee CYP9Q3 [1]; IC50 CYP9Q3, lowest IC50 value
  IC50: ~0.03 µM
Honey bee CYP9Q3 [1]; BOMFC probe
  Hill slope CYP9Q3: −1.02
Honey bee CYP9Q2 [2]; [12]
  IC50: 0.033 µM
Honey bee CYP9Q2 [2]; IC50 CYP9Q2, lowest IC50 value
  IC50: ~0.03 µM
Honey bee CYP9Q2 [2]; BOMFC probe
  Hill slope CYP9Q2: −0.81

## CC(C)NC(=O)N1CC(=O)N(c2cc(Cl)cc(Cl)c2)C1=O [Iprodione, iprodione]
Honey bee CYP9Q3 [1]; [11]
  IC50: > 10 µM
Honey bee CYP9Q2 [2]; [12]
  IC50: > 10 µM

## N#CC(CCc1ccc(Cl)cc1)(Cn1cncn1)c1ccccc1 (centres unmarked) [Fenbuconazole, fenbuconazole]
Honey bee CYP9Q3 [1]; [11]
  IC50: 0.058 µM
Honey bee CYP9Q3 [1]; BOMFC probe
  Hill slope CYP9Q3: −0.86
Honey bee CYP9Q2 [2]; [12]
  IC50: 0.041 µM
Honey bee CYP9Q2 [2]; BOMFC probe
  Hill slope CYP9Q2: −0.67

## Cc1cc(C(F)(C(F)(F)F)C(F)(F)F)ccc1NC(=O)c1cccc(I)c1C(=O)NC(C)(C)CS(C)(=O)=O [Flubendiamide, flubendiamide]
[3]
  LD50 48 h: 147 ppm
Honey bee CYP9Q3 [1]; [13]
  IC50: > 100 µM
Honey bee CYP9Q3 [1]; [14]
  interaction with BOMFC metabolism by CYP9Q3: did not show any obvious interaction
[4]
  LD50 48 h: 253 ppm
  RR (resistance ratio): 1.73
  Slope: 4.62
Honey bee CYP9Q2 [2]; [15]
  IC50: > 100 µM
Honey bee CYP9Q2 [2]; [14]
  interaction with BOMFC metabolism by CYP9Q2: did not show any obvious interaction
[5]
  LD50 48 h: 179 ppm
  RR (resistance ratio): 1.23
  Slope: 6.97
[6]; 100 μg/bee, FLB doses of 100 μg/bee, acute contact
  mortality at 48 h: < 5%
[7]
  effect of propiconazole pretreatment on acute contact toxicity: not influenced
Honey bee CYP6AQ1
  IC50: > 100 µM
  inhibition of CYP6AQ1-mediated BOMFC metabolism: did not show any obvious interaction

## CNC(=O)c1cc(Cl)cc(C)c1NC(=O)c1cc(Br)nn1-c1ncccc1Cl [Chlorantraniliprole]
[3]
  LD50 48 h: 22.2 ppm
Honey bee CYP9Q3 [1]; [13]
  IC50: 17.4 µM
[4]
  LD50 48 h: 96.2 ppm
  RR (resistance ratio): 4.34
  Slope: 1.74
Honey bee CYP9Q2 [2]; [15]
  IC50: 93.4 µM
[5]
  LD50 48 h: 155 ppm
  RR (resistance ratio): 6.99
  Slope: 2.86
[8]
  LD50: > 4 μg/bee
[6]; 0.2 μg/bee, topical 0.2 μg/bee CPR alone, 48 h
  mortality at 48 h: 3.6%
[6]; 2 μg/bee, topical 2 μg/bee CPR alone, 48 h, ± SEM, n = 3
  mortality at 48 h: 12%
[6]; topical application of 2 μg/bee and 0.2 μg/bee CPR alone
  mortality at 48 h: < 15%
[7]
  effect of propiconazole pretreatment on acute contact toxicity: significantly increased
Honey bee CYP6AQ1
  IC50: > 100 µM
  inhibition of CYP6AQ1-mediated BOMFC metabolism: not inhibited

## COC(=O)N(OC)c1ccccc1COc1ccn(-c2ccc(Cl)cc2)n1 [Pyraclostrobin, pyraclostrobin]
Honey bee CYP9Q3 [1]; [11]
  IC50: 7.84 µM
Honey bee CYP9Q3 [1]; BOMFC probe
  Hill slope CYP9Q3: −0.56
Honey bee CYP9Q2 [2]; [12]
  IC50: > 10 µM

## O=C(Nc1ccccc1-c1ccc(Cl)cc1)c1cccnc1Cl [Boscalid, boscalid]
Honey bee CYP9Q3 [1]; [11]
  IC50: 4.13 µM
Honey bee CYP9Q3 [1]; BOMFC probe
  Hill slope CYP9Q3: −1.05
Honey bee CYP9Q2 [2]; [12]
  IC50: > 10 µM

## Cc1cc(C2CC2)nc(Nc2ccccc2)n1 [Cyprodinil]
Honey bee CYP9Q3 [1]; [11]
  IC50: > 10 µM
Honey bee CYP9Q2 [2]; [12]
  IC50: > 10 µM

## CCCC1COC(Cn2cncn2)(c2ccc(Cl)cc2Cl)O1 (centres unmarked) [Propiconazole, propiconazole]
Honey bee CYP9Q3 [9]
  Hill slope CYP9Q3: −1.10
Honey bee CYP9Q3 [9]; read-out: IC50 CYP9Q3
  IC50: 0.072 µM
Honey bee CYP9Q2 [10]
  Hill slope CYP9Q2: −0.88
Honey bee CYP9Q2 [10]; read-out: IC50 CYP9Q2
  IC50: 0.151 µM
[7]; propiconazole only, 10 μg/bee, test period 48 h
  effect on control bees: remained unaffected
